Published values from different studies.
Target: Tyrosine-protein kinase Srms (SRMS, Homo sapiens, UniProt Q9H3Y6)

Compound	observed	method	concentration	remaining binding
N[C@@H]1CCN(c2nccc(-c3cnn4ncccc34)n2)C1	binding		1 µM	100%
C[C@@H](c1ccc(-n2cnc3c(N)ncnc32)cc1)N1CCc2nn(C)c(Cc3ccccc3)c2C1=O	binding	competition with immobilised ligand	0.1 µM	44%
CCC(=N\O)/C(C)=C/c1ccc(F)cc1	cell-free assay	competition with immobilised ligand	1 µM	76%
FC(F)(F)Oc1cccc(-c2cnc3ccc(-c4ccncc4)nn23)c1	cell-free assay	competition with immobilised ligand	5 µM	65%
c1cnn2ncc(-c3ccnc(N4CCC45COC5)n3)c2c1	binding		1 µM	70%
O=C(c1ccc(Nc2ncc(Cl)c(-c3cc4ccccc4s3)n2)cc1)N1CCC(N2CCCC2)CC1	binding	competition with immobilised ligand	1 µM	81%
O=C(Nc1c[nH]nc1C(=O)NC1CCNCC1)c1cc(F)cc(F)c1	binding	competition with immobilised ligand	1 µM	84%
CNC(=O)[C@@H]1CC[C@@H](n2c(-c3ccc4cnccc4c3)nc3ccc(C(=O)NCc4cccc(C(N)=O)c4)cc32)C1	binding	competition with immobilised ligand	1 µM	97%
COc1ccnn2ncc(-c3ccnc(N(C)C)n3)c12	binding		1 µM	78%
CN([C@@H]1CCc2c(CC(=O)O)c3ccccc3n2C1)S(=O)(=O)c1ccc(F)cc1	cell-free assay	competition with immobilised ligand	1 µM	81%
O=C(NCCCN1CCOCC1)c1ccc(Nc2nccc(-c3cc4ccccc4s3)n2)cc1	binding	competition with immobilised ligand	1 µM	100%
CN(c1nccc(-c2cnn3ncccc23)n1)C1CC1	binding		1 µM	100%
O=C(c1ccc(Nc2ncc(Cl)c(-c3ccc(Cl)s3)n2)cc1)N1CCC(N2CCCC2)CC1	binding	competition with immobilised ligand	1 µM	98%
COc1cnc(Nc2cccc(S(N)(=O)=O)c2)nc1N1CCN(c2ccccc2)CC1	binding	competition with immobilised ligand	1 µM	83%
COc1cc(-c2cn(C3CCc4ccccc4N(CC(F)(F)F)C3=O)nn2)ccc1-n1ccc(C)n1 (stereo not shown)	cell-free assay	competition with immobilised ligand	1 µM	84%
C=CC(=O)N1CCC(C(=O)NCC(=O)N2CCN(c3nc(-c4cnc(N)nc4C(F)F)nc(N4CCOCC4)n3)CC2)CC1	binding	competition with immobilised ligand	1 µM	72%
CS(=O)(=O)NCC[C@H](NC(=O)c1cncc2c1cnn2-c1ccc(F)cc1)c1ccnc(S(C)(=O)=O)c1	cell-free assay	competition with immobilised ligand	1 µM	83%
CN(C)c1nccc(-c2cnn3ncccc23)n1	binding		1 µM	64%
O=C(Nc1cccnn1)N1CC(C/C=C/c2cncc(Oc3ccc(C(F)(F)F)cn3)n2)C1	cell-free assay	competition with immobilised ligand	1 µM	67%
Cc1cnn2ncc(-c3ccnc(N(C)C)n3)c2c1	binding		1 µM	100%
N#CC1(c2ccccn2)CCN(Cc2cc(C(=O)N3CCCC3)c(=O)n3ccccc23)CC1	cell-free assay	competition with immobilised ligand	1 µM	100%
COc1ncc2cc3ccccc3nc2c1C#N	cell-free assay	competition with immobilised ligand	5 µM	100%
